In ChEMBL document CHEMBL1122823, “Synthesis and receptor-binding affinity of fluorotamoxifen, a possible estrogen-receptor imaging agent” (J Med Chem, 1985):
Several values for one entry are separate records, joined by “and”; a condition that tells them apart may be missing. Equal values may be shown once. Values belong to the compound of their own block, whether it stands above or below them.

Columns and labels:
[1] = molecular target: T1, Estrogen receptor (Rattus norvegicus) (UniProt P06211+Q62986); test: Percent uterotrophic effect at 500 ug/day dose compared to estradiol; assay type: functional
[2] = molecular target: T1, Estrogen receptor (Rattus norvegicus); test: Uterotrophic effect in rats uterine at 500 ug/day dose; assay type: functional, tissue-based; conditions: Uterus
[3] = molecular target: T1, Estrogen receptor (Rattus norvegicus); test: Uterotrophic effect in rats uterine at 500 ug/day dose in the presence of 0.08 ug estradiol; assay type: functional, tissue-based; conditions: Uterus
[4] = molecular target: T1, Estrogen receptor (Rattus norvegicus); test: Uterotrophic effect in rats uterine at 500 ug/day dose in the presence of 0.2 ug estradiol; assay type: functional, tissue-based; conditions: Uterus
[5] = molecular target: T1, Estrogen receptor (Rattus norvegicus); test: Uterotrophic effect in rats uterine at 500 ug/day dose in the presence of 10 ug estradiol; assay type: functional, tissue-based; conditions: Uterus
[6] = molecular target: T1, Estrogen receptor (Rattus norvegicus); test: Uterotrophic effect in rats uterine at 500 ug/day dose in the presence of 0.10 ug estradiol; assay type: functional, tissue-based; conditions: Uterus
[7] = molecular target: T1, Estrogen receptor (Rattus norvegicus); test: Uterotrophic effect in rats uterine at 100 ug/day dose in the presence of 0.20 ug estradiol; assay type: functional, tissue-based; conditions: Uterus
[8] = molecular target: T1, Estrogen receptor (Rattus norvegicus); test: Uterotrophic effect in rats uterine at 100 ug/day dose in the presence of 10 ug estradiol; assay type: functional, tissue-based; conditions: Uterus
[9] = molecular target: T1, Estrogen receptor (Rattus norvegicus); test: Uterotrophic effect in rats uterine at 100 ug/day dose in the presence of 0.05 ug hexestrol; assay type: functional, tissue-based; conditions: Uterus
[10] = molecular target: T1, Estrogen receptor (Rattus norvegicus); test: Uterotrophic effect in rats uterine at 10 ug/day dose in the presence of 0.08 ug estradiol; assay type: functional, tissue-based; conditions: Uterus
[11] = molecular target: T1, Estrogen receptor (Rattus norvegicus); test: Uterotrophic effect in rats uterine at 100 ug/day dose; assay type: functional, tissue-based; conditions: Uterus
[12] = molecular target: T1, Estrogen receptor (Rattus norvegicus); test: Uterotrophic effect in rats uterine at 1 ug/day dose in the presence of 0.08 ug estradiol; assay type: functional, tissue-based; conditions: Uterus
[13] = molecular target: T1, Estrogen receptor (Rattus norvegicus)
[14] = molecular target: T1, Estrogen receptor (Rattus norvegicus); conditions: Uterus
[15] = molecular target: T1, Estrogen receptor (Rattus norvegicus); conditions: Uterus; remark: listed apart in the source
[16] = molecular target: T1, Estrogen receptor (Rattus norvegicus); test: Percent uterotrophic effect at 50 ug/day dose compared to estradiol; assay type: functional
[17] = molecular target: T1, Estrogen receptor (Rattus norvegicus); test: Uterotrophic effect in rats uterine at 50 ug/day dose; assay type: functional, tissue-based; conditions: Uterus
[18] = molecular target: T1, Estrogen receptor (Rattus norvegicus); test: Percent uterotrophic effect at 100 ug/day dose compared to estradiol; assay type: functional
[19] = molecular target: T1, Estrogen receptor (Rattus norvegicus); test: Uterotrophic effect in rats uterine at 10 ug/day dose; assay type: functional, tissue-based; conditions: Uterus
[20] = molecular target: T1, Estrogen receptor (Rattus norvegicus); test: Uterotrophic effect in rats uterine at 100 ug/day dose in the presence of 0.1 ug estradiol; assay type: functional, tissue-based; conditions: Uterus
[21] = molecular target: T1, Estrogen receptor (Rattus norvegicus); test: Uterotrophic effect in rats uterine at 100 ug/day dose in the presence of 0.5 ug hexestrol; assay type: functional, tissue-based; conditions: Uterus
[22] = molecular target: T1, Estrogen receptor (Rattus norvegicus); test: Uterotrophic effect in rats uterine at 10 ug/day dose in the presence of 0.16 ug estradiol; assay type: functional, tissue-based; conditions: Uterus
[23] = molecular target: T1, Estrogen receptor (Rattus norvegicus); test: Uterotrophic effect in rats uterine at 1000 ug/day dose; assay type: functional, tissue-based; conditions: Uterus
[24] = molecular target: T1, Estrogen receptor (Rattus norvegicus); test: Uterotrophic effect in rats uterine at 1000 ug/day dose in the presence of 0.16 ug estradiol; assay type: functional, tissue-based; conditions: Uterus
[25] = molecular target: T1, Estrogen receptor (Rattus norvegicus); test: Percent uterotrophic effect at 0.1 ug/day dose compared to estradiol; assay type: functional
[26] = molecular target: T1, Estrogen receptor (Rattus norvegicus); test: Uterotrophic effect in rats at 0.1 ug/day dose; assay type: functional, tissue-based; conditions: Uterus
[27] = molecular target: T1, Estrogen receptor (Rattus norvegicus); test: Uterotrophic effect in rats uterine at 0.01 ug/day dose; assay type: functional, tissue-based; conditions: Uterus
[28] = molecular target: T1, Estrogen receptor (Rattus norvegicus); test: Uterotrophic effect in rats uterine at 0.03 ug/day dose; assay type: functional, tissue-based; conditions: Uterus
[29] = molecular target: T1, Estrogen receptor (Rattus norvegicus); test: Uterotrophic effect in rats uterine at 0.3 ug/day dose; assay type: functional, tissue-based; conditions: Uterus
[30] = molecular target: T1, Estrogen receptor (Rattus norvegicus); conditions: Uterus; remark: listed apart in the source
[31] = Dissociation constant was evaluated.; assay type: functional
Summary of the method: (§1)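 Rat uterine cytosol from 19-day-old immature Sabra rats, homogenized at 0 °C in TEG buffer (pH 7.4, 10% glycerol, 0.01 M DTT) and spun to 105000g, diluted to 2 uteri/mL. […] Free ligand removed with 2.5% dextran-coated charcoal. Nonspecific binding taken with 10000-fold excess. KA = KL·A50/([L*]+KL), with free [L*] 10 nM.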

[32] = molecular target: T1, Estrogen receptor (Rattus norvegicus); test: Percent uterotrophic effect at 10 ug/day dose compared to estradiol; assay type: functional
[33] = molecular target: T1, Estrogen receptor (Rattus norvegicus); test: Uterotrophic effect in rats at 10 ug/day dose; assay type: functional, tissue-based; conditions: Uterus
[34] = Dissociation constant was evaluated; assay type: physicochemical; summary of the method: as §1

Compound: CC/C(=C(\c1ccc(NC(C)=O)cc1)c1ccc(ON(C)C)cc1)c1ccccc1
Effect [16]: 60%
Max uterine weight [17]: 41.8 mg

Compound: CC/C(=C(\c1ccc(F)cc1)c1ccc(OCCN(C)C)cc1)c1ccccc1
Effect [18]: 108%
Uterine weight [19]: 68.9
Uterine weight [20]: 74
Uterine weight [7]: 73.8
Uterine weight [8]: 80.3
Uterine weight [9]: 70.4
Uterine weight [21]: 71.2
Uterine weight [22]: 72.2
Uterine weight [23]: 85.7
Uterine weight [24]: 76.9
Max uterine weight [11]: 76.4 mg
Uterine weight [11]: 76.4
A50 [13]: 5000 nM

Compound: CC[C@H](c1ccc(O)cc1)[C@@H](CC)c1ccc(O)cc1
Effect [25]: 143%
Max uterine weight [26]: 62.6 mg
Uterine weight [27]: 29.3
Uterine weight [28]: 62.6
Uterine weight [29]: 94.5
Uterine weight [30]: 86.8
Uterine weight [14]: 90.2
Uterine weight [15]: 97.3

Compound: CC/C(=C(/c1ccc(O)cc1)c1ccc(F)cc1)c1ccccc1
KA [31]: 63 nM
Effect [32]: 140%
Max uterine weight [33]: 97 mg
A50 [13]: 670 nM

Second part, the compound after the results:

Effect [1]: 76%
Max uterine weight [2]: 54 mg
Uterine weight [2]: 54
Uterine weight [3]: 56.5
Uterine weight [4]: 62
Uterine weight [5]: 67.2
Uterine weight [6]: 46
Uterine weight [7]: 43
Uterine weight [8]: 57.1
Uterine weight [9]: 46 and 70.3
Uterine weight [10]: 54.8
Uterine weight [11]: 50.3
Uterine weight [12]: 58.2
A50 [13]: 20 nM
Uterine weight [14]: 29.6
Uterine weight [15]: 44
Compound: CC/C(=C(\c1ccc(N)cc1)c1ccc(OCCN(C)C)cc1)c1ccccc1

KA [34]: 400 pM
Compound: CC/C(=C(/CC)c1ccc(O)cc1)c1ccc(O)cc1 [DIETHYLSTILBESTROL]

Effect [16]: 98%
Max uterine weight [17]: 65.8 mg
A50 [13]: 1200 nM
Compound: CC/C(=C(/c1ccc(O)cc1)c1ccc(NC(C)=O)cc1)c1ccccc1
